Experimental data as given in paper PMC3742633 (Molecular cancer therapeutics, 2013).

Legend:
Test in all cases: NCI 60 cell line screen, Sulforhodamine B Assay
Type in all cases: cell-based
HL-60(TB) = conditions: Homo sapiens, HL-60, 48 h
Summary of the method: (§1)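 Run through the NCI-60 screening service: human cancer cell lines exposed to test compound for 48 h. Growth read as cellular protein content by sulforhodamine B staining, and GI50 derived from this.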

OVCAR-3 = conditions: Homo sapiens, OVCAR-3, 48 h
Summary of the method: as §1

M14 = conditions: Homo sapiens, M14, 48 h
Summary of the method: as §1

786–0 = conditions: Homo sapiens, 786-0, 48 h
Summary of the method: as §1

SN12C = conditions: Homo sapiens, 48 h
Summary of the method: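 Run through the National Cancer Institute 60 cell line screening service on its panel of 59 human cancer lines in vitro. Cytostatic/toxic effect was read as cellular protein content (sulforhodamine B) over 48 h.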

MALME-3M = conditions: Homo sapiens, 48 h
Summary of the method: as §1

SF-295 = conditions: Homo sapiens, SF-295, 48 h
Summary of the method: as §1

MDA-MB-468 = conditions: Homo sapiens, MDA-MB-468, 48 h
Summary of the method: as §1

MCF7 = conditions: Homo sapiens, MCF7, 48 h
Summary of the method: as §1

NCI-H460 = conditions: Homo sapiens, NCI-H460, 48 h
Summary of the method: as §1

DU-145 = conditions: Homo sapiens, DU-145, 48 h
Summary of the method: as §1

O=C(C=Cc1ccc2ccccc2n1)c1ccncc1 [PFK15, 1-(4-pyridinyl)-3-(2-quinolinyl)-2-propen-1-one]
GI50 (HL-60(TB)): 2040 nM | GI50 (OVCAR-3): 3160 nM | GI50 (M14): 3720 nM | GI50 (786–0): 2000 nM | GI50 (SN12C): 1860 nM | GI50 (MALME-3M): 3310 nM | GI50 (SF-295): 13500 nM | GI50 (MDA-MB-468): 1660 nM | GI50 (MCF7): 1860 nM | GI50 (NCI-H460): 3470 nM | GI50 (DU-145): 2240 nM
